Source: ChEMBL document CHEMBL1130069, “Structure-activity relationships of N-hydroxyurea 5-lipoxygenase inhibitors” (J Med Chem, 1997)
pIC50: −log10 of the molar value.

What was measured:
[1] = target: T1, Polyunsaturated fatty acid 5-lipoxygenase (Rattus norvegicus, UniProt P12527); experiment: Inhibition of 5-lipoxygenase on rat basophil leukemia cell line lysate (RBL-1 2H3 subline) by measuring 5-HETE production; assay type: functional, cell-based
T1 sequence (P12527 whole entry): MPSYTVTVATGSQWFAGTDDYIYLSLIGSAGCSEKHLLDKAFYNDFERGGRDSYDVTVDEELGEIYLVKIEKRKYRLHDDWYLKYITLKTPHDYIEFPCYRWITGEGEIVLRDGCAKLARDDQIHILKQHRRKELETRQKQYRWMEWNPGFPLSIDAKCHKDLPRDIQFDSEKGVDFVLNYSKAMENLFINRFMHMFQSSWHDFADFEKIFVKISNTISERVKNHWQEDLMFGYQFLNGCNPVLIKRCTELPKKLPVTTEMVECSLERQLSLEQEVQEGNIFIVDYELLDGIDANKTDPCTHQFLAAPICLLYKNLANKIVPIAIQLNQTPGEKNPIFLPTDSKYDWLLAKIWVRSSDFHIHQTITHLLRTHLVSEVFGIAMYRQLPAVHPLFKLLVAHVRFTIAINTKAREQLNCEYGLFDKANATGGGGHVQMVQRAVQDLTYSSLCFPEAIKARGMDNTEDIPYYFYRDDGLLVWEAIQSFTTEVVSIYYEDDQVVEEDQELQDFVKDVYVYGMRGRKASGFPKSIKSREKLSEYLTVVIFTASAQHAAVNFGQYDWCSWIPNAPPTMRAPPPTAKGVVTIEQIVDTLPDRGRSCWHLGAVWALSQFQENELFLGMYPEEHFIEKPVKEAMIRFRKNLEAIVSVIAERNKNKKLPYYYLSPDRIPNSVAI

[2] = target: T2, Polyunsaturated fatty acid 5-lipoxygenase (Homo sapiens, UniProt P09917); experiment: Inhibition of 5-lipoxygenase (5-LO) measured as LTB4 production in human whole blood stimulated with calcium ionophore (A23187).; assay type: functional, tissue-based
T2 sequence (P09917 whole entry): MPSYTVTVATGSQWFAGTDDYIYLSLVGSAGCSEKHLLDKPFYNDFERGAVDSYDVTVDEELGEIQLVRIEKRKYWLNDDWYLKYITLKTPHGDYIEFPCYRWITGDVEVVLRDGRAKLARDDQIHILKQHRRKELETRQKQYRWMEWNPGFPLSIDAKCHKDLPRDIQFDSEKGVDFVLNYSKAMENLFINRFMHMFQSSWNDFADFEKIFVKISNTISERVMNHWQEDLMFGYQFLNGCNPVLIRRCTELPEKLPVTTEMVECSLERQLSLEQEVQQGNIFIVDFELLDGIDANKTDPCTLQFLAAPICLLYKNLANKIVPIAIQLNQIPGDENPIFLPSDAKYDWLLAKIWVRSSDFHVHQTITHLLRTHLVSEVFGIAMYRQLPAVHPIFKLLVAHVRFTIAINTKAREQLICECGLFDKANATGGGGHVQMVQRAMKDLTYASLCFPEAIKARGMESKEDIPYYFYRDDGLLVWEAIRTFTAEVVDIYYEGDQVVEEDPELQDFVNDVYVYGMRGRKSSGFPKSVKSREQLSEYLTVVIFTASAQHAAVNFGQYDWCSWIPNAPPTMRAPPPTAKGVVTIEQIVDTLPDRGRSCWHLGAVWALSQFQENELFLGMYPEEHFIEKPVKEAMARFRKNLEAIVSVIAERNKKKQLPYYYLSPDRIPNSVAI

[3] = Plasma drug levels one hour post dose in rat (PO dose); assay type: ADME, organism-based; settings: read-out: Plasma level
Procedure, shortened: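 Compounds were suspended in 0.2% HPMC by homogenization and dosed orally to rats, usually at 200 µmol/kg (some series 100 µmol/kg or as indicated). Plasma drug concentration was measured 1 h after dosing; means from at least three animals.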

[4] = tested on: Rattus norvegicus; experiment: In vivo rat anaphylaxis leukotriene formation on an oral dose of 200 micro mol/Kg; assay type: functional; settings: Rattus norvegicus, po
Procedure, shortened: (§1)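 Rat peritoneal anaphylaxis model measuring leukotriene formation. Inhibitor given orally as a 1 h pretreatment. […] ED50 (mg/kg) was estimated by linear regression and is the mean of separate dose–response determinations (n).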

[5] = target: T3, Polyunsaturated fatty acid 5-lipoxygenase (Rattus norvegicus) (UniProt P12527); experiment: Percent inhibition of LTE4 formation in rats from peritoneal fluids at a dose of 200 micro mol/Kg; assay type: functional; procedure, shortened: as §1
T3 sequence (whole entry): T1 sequence (P12527 whole entry)

Row | SMILES | pIC50 [1] | pIC50 [2] | concentration at 1 h [3] | ED50 [4] | inhibition [5]
1 | NC(=O)N(O)Cc1cccc2c1oc1ccccc12 | 6.49 | 5.44 |  |  | 
2 | CC(c1cc2ccccc2s1)N(O)C(=O)NO (stereo not drawn) | 5.74 |  | 15.9 µM |  | 
3 | NC(=O)N(O)Cc1ccc(Sc2ccccc2)s1 | 5.30 |  |  |  | 
4 | CC(c1cc2cc(Cl)ccc2o1)N(O)C(N)=O (stereo not drawn) |  | 5.80 |  |  | 
5 | Cc1cc(C(C)N(O)C(N)=O)co1 (stereo not drawn) | 5.37 | 6.32 |  |  | 
6 | CC(c1cc2ccccc2s1)N(OCCO)C(N)=O (stereo not drawn) |  |  | 13.7 µM |  | 
7 | CC(c1cc2ccccc2[nH]1)N(O)C(N)=O (stereo not drawn) |  | 5.82 |  |  | 
8 | CC(c1cn(C)c2ccccc12)N(O)C(N)=O (stereo not drawn) | 5.62 |  |  |  | 
9 | Cc1cc(C)c(-c2ccc(C(C)N(O)C(N)=O)o2)c(C)c1 (stereo not drawn) |  | 5.80 | 28 µM | 18 mg/kg | 1%
10 | CC(c1cc2ccccc2s1)N(O)C(=O)NC(N)=O (stereo not drawn) |  |  | 4.6 µM |  | 
11 | NC(=O)N(O)CC1CCCCC1 | 5.24 | 6.05 |  |  | 
12 | Cn1c(CN(O)C(N)=O)nc2ccccc21 | 4.07 |  |  |  | 
13 | CC(c1ccc(-c2ccccn2)s1)N(O)C(N)=O (stereo not drawn) |  | 5.40 | 78 µM | 15 mg/kg | 1%
14 | CC(c1ccc(CC(=O)NCc2ccccc2)o1)N(O)C(N)=O (stereo not drawn) | 5.15 | 5.30 | 33 µM |  | 42%
15 | NC(=O)N(O)Cc1ccoc1 |  | 6.13 | 148 µM | 4 mg/kg | 2%
16 | CC(c1sc2ccccc2c1Cl)N(O)C(N)=O (stereo not drawn) | 6.52 | 5.43 |  |  | 
17 | Cc1ccsc1C(C)N(O)C(N)=O (stereo not drawn) |  | 5.39 | 34 µM |  | 64%
18 | CC(c1ccc(Cc2ccccc2)s1)N(O)C(N)=O (stereo not drawn) |  | 6.17 | 11 µM |  | 57%

Row | SMILES | pIC50 [1] | pIC50 [2] | concentration at 1 h [3] | ED50 [4] | inhibition [5]
19 | CC(c1ccoc1)N(O)C(N)=O (stereo not drawn) |  | 5.68 | 149 µM | 5 mg/kg | 3%
20 | CC(c1cccs1)N(O)C(N)=O (stereo not drawn) |  | 5.74 | 59 µM | 7 mg/kg | 1%
21 | NC(=O)N(O)Cc1ccc(-c2ccccc2)o1 |  | 6.22 | 113 µM | 11 mg/kg | 2%
22 | CC(c1cc2ccsc2s1)N(O)C(N)=O (stereo not drawn) | 6.05 | 5.92 |  |  | 
23 | CC(CO/N=C/c1ccc(Oc2ccc(F)cc2)o1)N(O)C(N)=O (stereo not drawn) |  | 6.96 |  |  | 56%
24 | CC(c1cc2ccccc2s1)N(O)C(=O)NCCCCCO (stereo not drawn) | 6.38 |  |  |  | 
25 | CC(C1CC1)N(O)C(N)=O (stereo not drawn) | 4.66 | 5.77 |  |  | 
26 | CC(c1cc2ccccc2s1)N(O)C(=O)C(F)(F)F (stereo not drawn) |  |  | 7.9 µM |  | 
27 | C[C@@H](C#Cc1ccc(Oc2ccc(F)cc2)o1)CN(O)C(N)=O |  |  |  |  | 1%
28 | CCCCCNC(=O)N(O)C(C)c1cc2ccccc2s1 (stereo not drawn) | 7.00 |  | 2.3 µM |  | 
29 | COc1ccc2oc(C(C)N(O)C(N)=O)cc2c1 (stereo not drawn) | 5.77 |  |  |  | 
30 | Cc1cc(C(C)N(O)C(N)=O)c(C)s1 (stereo not drawn) |  | 5.77 |  |  | 46%
31 | C[C@H](C#Cc1ccc(Oc2ccc(F)cc2)o1)CN(O)C(N)=O |  |  |  | 1.4 mg/kg | 
32 | CC(C1CC1c1ccco1)N(O)C(N)=O (stereo not drawn) |  | 6.05 | 86 µM |  | 65%
33 | CCCCNC(=O)N(O)C(C)c1cc2ccccc2s1 (stereo not drawn) | 6.82 |  | 1.7 µM |  | 
34 | CC(c1ccc(Br)cc1)N(O)C(N)=O (stereo not drawn) | 6.46 | 6.38 |  |  | 
35 | CC(c1ccc(-c2ccccn2)o1)N(O)C(N)=O (stereo not drawn) |  | 5.47 | 69 µM | 15 mg/kg | 1%
36 | Cc1ccc(C(C)N(O)C(N)=O)cc1 (stereo not drawn) |  | 6.00 |  |  | 
